Source: ChEMBL document CHEMBL2016568, “Bromophenols as inhibitors of protein tyrosine phosphatase 1B with antidiabetic properties” (Bioorg Med Chem Lett, 2012)

What was measured:
[1] = biological target: T1, Tyrosine-protein phosphatase non-receptor type 1 (Homo sapiens) (UniProt P18031); assay: Inhibition of GST-tagged human recombinant PTB1B using pNPP as substrate at 20 ug/ml after 3 mins
T1 sequence (whole entry): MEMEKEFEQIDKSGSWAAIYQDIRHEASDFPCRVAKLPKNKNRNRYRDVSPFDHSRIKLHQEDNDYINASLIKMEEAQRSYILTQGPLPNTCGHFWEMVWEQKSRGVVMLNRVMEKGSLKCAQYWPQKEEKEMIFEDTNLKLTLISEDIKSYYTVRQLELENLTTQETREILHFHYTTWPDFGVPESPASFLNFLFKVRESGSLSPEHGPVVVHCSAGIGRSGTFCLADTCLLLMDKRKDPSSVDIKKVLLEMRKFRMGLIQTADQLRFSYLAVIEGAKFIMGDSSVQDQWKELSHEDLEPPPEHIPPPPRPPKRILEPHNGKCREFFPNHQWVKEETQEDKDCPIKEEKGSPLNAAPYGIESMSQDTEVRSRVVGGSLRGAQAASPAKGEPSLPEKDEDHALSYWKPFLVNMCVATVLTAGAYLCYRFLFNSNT

[2] = biological target: T1, Tyrosine-protein phosphatase non-receptor type 1 (Homo sapiens); assay: Inhibition of GST-tagged human recombinant PTB1B using pNPP as substrate at 5 ug/ml after 3 mins
[3] = biological target: T2, Tyrosine-protein phosphatase non-receptor type 1 (Homo sapiens, UniProt P18031); assay: Inhibition of GST-tagged human recombinant PTB1B using pNPP as substrate after 3 mins
T2 sequence (P18031 whole entry): T1 sequence (whole entry)

[4] = biological target: T3, Tyrosine-protein phosphatase non-receptor type 2 (Homo sapiens, UniProt P17706); assay: Inhibition of TCPTP after 3 mins
T3 sequence (P17706 whole entry): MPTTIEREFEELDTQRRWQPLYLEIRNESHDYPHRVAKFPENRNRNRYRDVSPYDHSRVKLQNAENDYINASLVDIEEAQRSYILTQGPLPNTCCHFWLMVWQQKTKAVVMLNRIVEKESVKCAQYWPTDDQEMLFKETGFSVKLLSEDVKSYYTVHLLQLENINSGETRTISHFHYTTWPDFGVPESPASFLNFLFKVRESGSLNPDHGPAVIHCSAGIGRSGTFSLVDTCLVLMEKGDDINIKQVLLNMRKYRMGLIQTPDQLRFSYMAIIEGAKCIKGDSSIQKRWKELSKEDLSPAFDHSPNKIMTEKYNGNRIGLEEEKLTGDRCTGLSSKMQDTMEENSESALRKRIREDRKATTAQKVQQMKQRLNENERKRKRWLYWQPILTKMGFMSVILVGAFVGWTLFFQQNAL
In short: (§1)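 Selectivity assays run in the same system as PTP1B. Enzyme and inhibitor preincubated 3 min at 4 °C, then the reaction started by adding substrate. OMFP used as substrate for SHP1, SHP2 and LAR. IC50 derived by Hill-equation fit of percent inhibition against inhibitor concentration.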

[5] = biological target: T4, Tyrosine-protein phosphatase non-receptor type 11 (Homo sapiens, UniProt Q06124); assay: Inhibition of SHP2 using OMFP as substrate after 3 mins; in short: as §1
T4 sequence (Q06124 whole entry): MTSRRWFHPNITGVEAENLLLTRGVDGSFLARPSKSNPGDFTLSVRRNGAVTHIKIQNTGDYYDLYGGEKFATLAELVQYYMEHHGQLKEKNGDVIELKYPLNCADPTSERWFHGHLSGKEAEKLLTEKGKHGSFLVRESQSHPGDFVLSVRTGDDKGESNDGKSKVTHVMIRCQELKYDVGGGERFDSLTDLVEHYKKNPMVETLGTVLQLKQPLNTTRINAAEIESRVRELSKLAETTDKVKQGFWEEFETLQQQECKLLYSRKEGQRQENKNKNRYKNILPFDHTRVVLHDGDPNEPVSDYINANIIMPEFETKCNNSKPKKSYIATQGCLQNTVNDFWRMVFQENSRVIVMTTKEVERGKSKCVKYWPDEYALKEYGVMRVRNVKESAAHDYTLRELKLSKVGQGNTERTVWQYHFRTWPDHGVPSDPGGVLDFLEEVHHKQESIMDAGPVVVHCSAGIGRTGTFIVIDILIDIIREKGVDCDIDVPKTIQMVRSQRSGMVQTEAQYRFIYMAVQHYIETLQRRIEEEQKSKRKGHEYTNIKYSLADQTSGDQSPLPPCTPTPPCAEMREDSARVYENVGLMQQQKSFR

[6] = biological target: Tyrosine-protein phosphatase non-receptor type 6 (Homo sapiens, UniProt P29350); assay: Inhibition of SHP1 using OMFP as substrate after 3 mins; in short: as §1
Tyrosine-protein phosphatase non-receptor type 6, sequence (P29350 whole entry): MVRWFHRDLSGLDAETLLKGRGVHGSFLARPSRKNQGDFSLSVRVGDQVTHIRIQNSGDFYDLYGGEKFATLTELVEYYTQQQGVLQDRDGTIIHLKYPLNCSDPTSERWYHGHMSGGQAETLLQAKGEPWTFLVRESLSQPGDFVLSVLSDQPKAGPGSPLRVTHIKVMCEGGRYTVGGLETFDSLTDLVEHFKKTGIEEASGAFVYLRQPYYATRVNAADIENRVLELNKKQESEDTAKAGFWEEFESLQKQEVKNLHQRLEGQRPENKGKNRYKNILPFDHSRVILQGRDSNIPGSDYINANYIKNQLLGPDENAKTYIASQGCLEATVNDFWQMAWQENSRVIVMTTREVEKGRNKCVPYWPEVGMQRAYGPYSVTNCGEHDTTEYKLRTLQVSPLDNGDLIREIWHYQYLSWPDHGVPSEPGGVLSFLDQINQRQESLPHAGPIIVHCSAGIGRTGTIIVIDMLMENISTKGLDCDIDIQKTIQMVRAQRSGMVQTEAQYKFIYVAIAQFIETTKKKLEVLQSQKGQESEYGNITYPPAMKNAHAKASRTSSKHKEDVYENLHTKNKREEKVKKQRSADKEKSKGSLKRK

[7] = biological target: Receptor-type tyrosine-protein phosphatase F (Homo sapiens, UniProt P10586); assay: Inhibition of LAR using OMFP as substrate after 3 mins; in short: as §1
Receptor-type tyrosine-protein phosphatase F, sequence (P10586 whole entry): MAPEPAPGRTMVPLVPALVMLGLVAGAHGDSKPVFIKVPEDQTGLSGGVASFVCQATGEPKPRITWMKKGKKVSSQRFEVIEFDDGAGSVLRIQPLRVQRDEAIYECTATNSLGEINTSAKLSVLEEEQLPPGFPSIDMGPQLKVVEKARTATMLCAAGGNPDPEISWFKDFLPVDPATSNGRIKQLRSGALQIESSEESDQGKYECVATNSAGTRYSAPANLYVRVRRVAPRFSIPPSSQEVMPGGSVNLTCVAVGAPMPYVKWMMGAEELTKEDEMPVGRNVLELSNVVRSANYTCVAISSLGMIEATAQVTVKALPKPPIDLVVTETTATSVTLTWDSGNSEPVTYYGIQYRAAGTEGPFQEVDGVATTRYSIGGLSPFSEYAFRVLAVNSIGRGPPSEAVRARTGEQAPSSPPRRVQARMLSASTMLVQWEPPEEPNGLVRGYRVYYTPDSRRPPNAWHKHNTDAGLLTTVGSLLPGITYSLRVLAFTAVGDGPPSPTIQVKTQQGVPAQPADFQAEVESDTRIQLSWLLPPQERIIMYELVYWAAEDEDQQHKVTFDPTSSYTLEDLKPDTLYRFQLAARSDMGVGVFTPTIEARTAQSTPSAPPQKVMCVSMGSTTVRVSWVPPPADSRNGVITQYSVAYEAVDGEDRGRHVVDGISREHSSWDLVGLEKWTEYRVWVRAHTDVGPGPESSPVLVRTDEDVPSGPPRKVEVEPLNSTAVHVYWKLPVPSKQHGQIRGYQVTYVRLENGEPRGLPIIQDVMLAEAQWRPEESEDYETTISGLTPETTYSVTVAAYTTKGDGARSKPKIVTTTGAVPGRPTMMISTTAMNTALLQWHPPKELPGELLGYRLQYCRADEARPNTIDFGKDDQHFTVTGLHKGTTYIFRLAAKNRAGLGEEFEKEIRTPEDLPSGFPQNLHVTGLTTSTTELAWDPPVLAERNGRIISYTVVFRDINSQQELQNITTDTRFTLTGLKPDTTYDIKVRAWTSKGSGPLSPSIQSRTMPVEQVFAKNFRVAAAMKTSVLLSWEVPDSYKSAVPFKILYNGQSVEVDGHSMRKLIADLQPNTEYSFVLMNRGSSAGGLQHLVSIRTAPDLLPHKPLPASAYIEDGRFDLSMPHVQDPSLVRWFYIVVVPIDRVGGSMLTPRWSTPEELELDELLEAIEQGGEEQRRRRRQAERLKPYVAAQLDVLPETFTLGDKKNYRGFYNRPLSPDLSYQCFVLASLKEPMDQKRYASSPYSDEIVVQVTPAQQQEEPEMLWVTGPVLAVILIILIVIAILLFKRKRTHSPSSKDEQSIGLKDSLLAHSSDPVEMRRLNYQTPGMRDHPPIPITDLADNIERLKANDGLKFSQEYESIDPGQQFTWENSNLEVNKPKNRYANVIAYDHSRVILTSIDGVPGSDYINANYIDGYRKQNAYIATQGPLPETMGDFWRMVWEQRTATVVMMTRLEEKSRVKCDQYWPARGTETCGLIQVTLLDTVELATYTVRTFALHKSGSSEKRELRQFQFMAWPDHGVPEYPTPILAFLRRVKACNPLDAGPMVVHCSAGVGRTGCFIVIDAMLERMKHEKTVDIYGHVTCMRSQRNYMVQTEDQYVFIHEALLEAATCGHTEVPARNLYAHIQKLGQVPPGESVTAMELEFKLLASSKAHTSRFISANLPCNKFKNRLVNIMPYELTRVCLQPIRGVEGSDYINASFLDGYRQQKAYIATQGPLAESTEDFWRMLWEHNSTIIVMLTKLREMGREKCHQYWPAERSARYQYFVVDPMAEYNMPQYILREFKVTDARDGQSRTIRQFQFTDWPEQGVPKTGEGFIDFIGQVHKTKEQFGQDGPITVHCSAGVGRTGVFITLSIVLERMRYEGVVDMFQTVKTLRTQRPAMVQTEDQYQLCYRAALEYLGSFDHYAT

[8] = test system: Mus musculus; assay: Antihyperglycemic activity in C57BL/Ks db/db mouse assessed as reduction of plasma glucose level at 50 mg/kg, po after 2 to 6 weeks by glucometer relative to control; format: functional; parameters: scale not given: the % may be the effect or the level left
In short: (§2)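 db/db mice (C57BL/Ks, 10 weeks old, n = 8 per group) given compound orally in 0.5% sodium carboxymethyl cellulose for six weeks, with a vehicle model group. Postprandial blood glucose read weekly by glucometer. Baseline, 2-week and 6-week values given as mean ± SD. Percent decrease reported at 6 weeks, with statistics against the model group.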

[9] = test system: Mus musculus; assay: Antihyperglycemic activity in C57BL/Ks db/db mouse assessed as reduction of plasma glucose level at 25 mg/kg, po after 2 to 6 weeks by glucometer relative to control; format: functional; parameters: scale not given: the % may be the effect or the level left; in short: as §2
[10] = test system: Mus musculus; assay: Antihyperglycemic activity in C57BL/Ks db/db mouse assessed as reduction of glycosylated hemoglobin level using HbA1c reagent at 50 mg/kg, po after 2 to 6 weeks relative to control; format: functional; parameters: scale not given: the % may be the effect or the level left
In short: (§3)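 HbA1c measured in C57BL/Ks db/db mice (n = 8 per group, 10 weeks old at start). Mice received oral doses suspended in 0.5% sodium carboxymethyl cellulose for six weeks, alongside a vehicle-treated model group. Results given as mean ± SD, compared against the model group.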

[11] = test system: Mus musculus; assay: Antihyperglycemic activity in C57BL/Ks db/db mouse assessed as reduction of glycosylated hemoglobin level using HbA1c reagent at 25 mg/kg, po after 2 to 6 weeks relative to control; format: functional; parameters: scale not given: the % may be the effect or the level left; in short: as §3
[12] = test system: Mus musculus; assay: Antidyslipidemic activity in C57BL/Ks db/db mouse assessed as reduction of triacylglycerol level at 50 mg/kg, po after 2 weeks (reference value: 1.24 +/- 0.12 mmol/L); format: functional
[13] = test system: Mus musculus; assay: Antidyslipidemic activity in C57BL/Ks db/db mouse assessed as reduction of triacylglycerol level at 25 mg/kg, po after 2 weeks (reference value: 1.24 +/- 0.12 mmol/L); format: functional
[14] = test system: Mus musculus; assay: Antidyslipidemic activity in C57BL/Ks db/db mouse assessed as reduction of triacylglycerol level at 50 mg/kg, po after 6 weeks (reference value: 1.56 +/- 0.17 mmol/L); format: functional
[15] = test system: Mus musculus; assay: Antidyslipidemic activity in C57BL/Ks db/db mouse assessed as reduction of triacylglycerol level at 25 mg/kg, po after 6 weeks (reference value: 1.56 +/- 0.17 mmol/L); format: functional
[16] = test system: Mus musculus; assay: Antidyslipidemic activity in C57BL/Ks db/db mouse assessed as reduction of total cholesterol level at 50 mg/kg, po after 2 weeks (reference value: 9.8 +/- 0.7 mmol/L); format: functional
[17] = test system: Mus musculus; assay: Antidyslipidemic activity in C57BL/Ks db/db mouse assessed as reduction of total cholesterol level at 25 mg/kg, po after 2 weeks (reference value: 9.8 +/- 0.7 mmol/L); format: functional
[18] = test system: Mus musculus; assay: Antidyslipidemic activity in C57BL/Ks db/db mouse assessed as reduction of total cholesterol level at 50 mg/kg, po after 6 weeks (reference value: 9.2 +/- 1.2 mmol/L); format: functional
[19] = test system: Mus musculus; assay: Antidyslipidemic activity in C57BL/Ks db/db mouse assessed as reduction of total cholesterol level at 25 mg/kg, po after 6 weeks (reference value: 9.2 +/- 1.2 mmol/L); format: functional
[20] = organism: Homo sapiens; assay: Selectivity ratio of IC50 for TCPTP to IC50 for GST-tagged human recombinant PTB1B
[21] = organism: Homo sapiens; assay: Selectivity ratio of IC50 for SHP2 to IC50 for GST-tagged human recombinant PTB1B
[22] = organism: Homo sapiens; assay: Selectivity ratio of IC50 for SHP1 to IC50 for GST-tagged human recombinant PTB1B
[23] = organism: Homo sapiens; assay: Selectivity ratio of IC50 for LAR to IC50 for GST-tagged human recombinant PTB1B
[24] = test system: Mus musculus; assay: Toxicity in C57BL/Ks db/db mouse at 25 to 50 mg/kg, po after 2 to 6 weeks; format: organism-based; parameters: route oral; conditions: in vivo

Oc1cc(Br)c(Cc2cc(O)c(O)cc2Br)cc1O
inhibition [1]: 20.9%

Oc1c(O)c(Br)c(Cc2c(Br)c(O)c(O)c(Br)c2Br)c(Br)c1Br
inhibition [1]: 101%
inhibition [2]: 86.7%
IC50 [3]: 680 nM
IC50 [4]: > 50 µM
IC50 [5]: > 50 µM
IC50 [6]: > 50 µM
IC50 [7]: > 50 µM
Activity [8]: 40.4%
Activity [9]: 33.5%
Activity [10]: 3.05%
Activity [11]: 3.05%
Activity [12]: 1.28 mmol/L
Activity [13]: 1.2 mmol/L
Activity [14]: 1.51 mmol/L
Activity [15]: 1.45 mmol/L
Activity [16]: 7.1 mmol/L
Activity [17]: 8.3 mmol/L
Activity [18]: 8.4 mmol/L
Activity [19]: 9.1 mmol/L
Ratio IC50 [20]: > 70
Ratio IC50 [21]: > 70
Ratio IC50 [22]: > 70
Ratio IC50 [23]: > 70
Activity [24]: Non-toxic

Oc1cc(Cc2cc(O)c(O)c(Br)c2Br)c(Br)c(Br)c1O
inhibition [1]: 91.3%
inhibition [2]: 38.9%
IC50 [3]: 2420 nM

COc1cc(Br)c(Cc2cc(OC)c(OC)cc2Br)cc1OC
inhibition [1]: 33.6%

COc1cc(C(=O)c2cc(OC)c(OC)c(Br)c2Br)c(Br)c(Br)c1OC
inhibition [1]: 21.4%

Oc1cc(Br)c(Cc2cc(O)c(O)c(Br)c2Br)cc1O
inhibition [1]: 40.5%

COc1cc(C(=O)c2c(Br)c(Br)c(OC)c(OC)c2Br)c(Br)c(Br)c1OC
inhibition [1]: 69.8%
inhibition [2]: 50.6%
IC50 [3]: 3260 nM

COc1cc(Cc2cc(OC)c(OC)c(Br)c2Br)c(Br)c(Br)c1OC
inhibition [1]: 60.4%
inhibition [2]: 28.9%

COc1ccc(C(=O)c2cc(OC)c(OC)cc2Br)cc1OC
inhibition [1]: 13%

O=C(c1cc(O)c(O)c(Br)c1Br)c1cc(O)c(O)c(Br)c1Br
inhibition [1]: 20.3%

O=C(c1cc(O)c(O)cc1Br)c1cc(O)c(O)cc1Br
inhibition [1]: 8.74%

COc1cc(Cc2c(Br)c(Br)c(OC)c(OC)c2Br)c(Br)c(Br)c1OC
inhibition [1]: 98.7%
inhibition [2]: 49.3%

COc1ccc(C(=O)c2ccc(OC)c(OC)c2)cc1OC
inhibition [1]: 2.72%

O=C(c1ccc(O)c(O)c1)c1cc(O)c(O)cc1Br
inhibition [1]: 11.2%

O=C(c1ccc(O)c(O)c1)c1ccc(O)c(O)c1
inhibition [1]: 13.5%

COc1c(Br)c(Br)c(Cc2c(Br)c(Br)c(OC)c(OC)c2Br)c(Br)c1OC
inhibition [1]: 96.9%
inhibition [2]: 37.9%

O=C(c1cc(O)c(O)cc1Br)c1cc(O)c(O)c(Br)c1Br
inhibition [1]: 42.7%

Oc1cc(Cc2c(Br)c(O)c(O)c(Br)c2Br)c(Br)c(Br)c1O
inhibition [1]: 92.3%
inhibition [2]: 45.3%

COc1ccc(Cc2ccc(OC)c(OC)c2)cc1OC
inhibition [1]: 38.4%

COc1c(Br)c(Br)c(C(=O)c2c(Br)c(Br)c(OC)c(OC)c2Br)c(Br)c1OC
inhibition [1]: 105%
inhibition [2]: 47.8%
IC50 [3]: 2020 nM

COc1cc(Br)c(C(=O)c2cc(OC)c(OC)c(Br)c2Br)cc1OC
inhibition [1]: 37.5%

O=C(c1cc(O)c(O)c(Br)c1Br)c1c(Br)c(O)c(O)c(Br)c1Br
inhibition [1]: 95.1%
inhibition [2]: 72.1%
IC50 [3]: 2450 nM

Oc1ccc(Cc2ccc(O)c(O)c2)cc1O
inhibition [1]: 9.27%

O=C(c1c(Br)c(O)c(O)c(Br)c1Br)c1c(Br)c(O)c(O)c(Br)c1Br
inhibition [1]: 78.6%
inhibition [2]: 29.2%

CN(CCOc1ccc(CC2SC(=O)NC2=O)cc1)c1ccccn1 (stereo unspecified) [ROSIGLITAZONE]
Activity [8]: 48.4%
Activity [10]: 2.56%
Activity [12]: 1.06 mmol/L
Activity [14]: 1.29 mmol/L
Activity [16]: 6.5 mmol/L
Activity [18]: 7.7 mmol/L

COc1cc(Br)c(Cc2cc(OC)c(OC)c(Br)c2Br)cc1OC
inhibition [1]: 52.5%
inhibition [2]: 40.2%

Oc1ccc(Cc2cc(O)c(O)cc2Br)cc1O
inhibition [1]: 12.2%

COc1cc(Br)c(C(=O)c2cc(OC)c(OC)cc2Br)cc1OC
inhibition [1]: 33.6%

COc1ccc(Cc2cc(OC)c(OC)cc2Br)cc1OC
inhibition [1]: 14.4%
